Reference: ChEMBL document CHEMBL2385063, “Identification of 2-(2-(1-naphthoyl)-8-fluoro-3,4-dihydro-1H-pyrido[4,3-b]indol-5(2H)-yl)acetic acid (setipiprant/ACT-129968), a potent, selective, and orally bioavailable chemoattractant receptor-homologous molecule expressed on Th2 cells (CRTH2) antagonist” (J Med Chem, 2013)
pIC50: −log10 of the molar value. ≈ marks a conversion by molar mass, not a printed value. Each block holds one molecule with its values, some of them ahead of it. Calls of active or inactive are those of the source. The rule behind the calls is not given here.

Tests used:
[1] = target: T1, Chemoattractant receptor-homologous molecule expressed on Th2 cells (Cavia porcellus) (UniProt Q56D28); experiment: Antagonist activity at guinea pig CRTH2 receptor assessed as inhibition of calcium flux by cell-based FLIPR assay; type: functional
T1 sequence (whole entry): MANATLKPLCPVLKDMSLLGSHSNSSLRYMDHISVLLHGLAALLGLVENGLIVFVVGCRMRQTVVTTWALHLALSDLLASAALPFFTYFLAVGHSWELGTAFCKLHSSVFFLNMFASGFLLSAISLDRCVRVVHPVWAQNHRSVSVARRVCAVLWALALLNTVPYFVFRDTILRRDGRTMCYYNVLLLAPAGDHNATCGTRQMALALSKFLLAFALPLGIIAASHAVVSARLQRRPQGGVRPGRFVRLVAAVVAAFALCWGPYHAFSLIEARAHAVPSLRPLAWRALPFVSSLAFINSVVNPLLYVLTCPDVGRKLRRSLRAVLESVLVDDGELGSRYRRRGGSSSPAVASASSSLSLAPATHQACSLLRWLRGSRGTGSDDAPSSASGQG

[2] = target: T2, Prostaglandin D2 receptor 2 (Homo sapiens, UniProt Q9Y5Y4); experiment: Displacement of [3H]PGD2 from recombinant human CRTH2 receptor expressed in HEK293 cell membranes after 90 mins by scintillation counting analysis
T2 sequence (Q9Y5Y4 whole entry): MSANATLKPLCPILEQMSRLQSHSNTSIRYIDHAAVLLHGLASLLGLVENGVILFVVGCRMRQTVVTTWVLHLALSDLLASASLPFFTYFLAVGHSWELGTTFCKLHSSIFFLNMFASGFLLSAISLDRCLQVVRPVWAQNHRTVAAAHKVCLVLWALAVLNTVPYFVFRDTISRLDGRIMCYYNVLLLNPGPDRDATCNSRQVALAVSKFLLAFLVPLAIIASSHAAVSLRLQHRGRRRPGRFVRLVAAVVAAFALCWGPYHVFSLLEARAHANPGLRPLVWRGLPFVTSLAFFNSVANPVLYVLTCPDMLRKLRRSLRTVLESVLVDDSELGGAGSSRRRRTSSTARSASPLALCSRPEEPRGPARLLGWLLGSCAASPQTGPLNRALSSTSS
In short: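 Membranes from HEK293 cells expressing hCRTH2 (80 μg protein/well) in Tris pH 7.4 buffer with NaCl, EDTA, 0.1% BSA were incubated with 2.5 nM [3H]PGD2 for 90 min at room temperature. Nonspecific binding was defined with 10 μM PGD2. Samples were filtered on PEI-soaked GF/C and read by scintillation counting.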

[3] = Intrinsic clearance in rat hepatocytes measured per 10^6 cells at 1 uM by LC/MS-MS analysis; type: ADME, cell-based, Hepatocyte; conditions: read-out: CLH
[4] = Intrinsic clearance in rat liver microsomes measured per mg of protein at 1 uM by LC/MS-MS analysis; type: ADME, Microsome; conditions: read-out: CLH
[5] = Elimination half life in human plasma at 1 mM by HR-LC-MS analysis; type: ADME, cell-free; conditions: read-out: beta t1/2
[6] = Intrinsic clearance in human liver microsomes measured per mg of protein at 1 uM by LC/MS-MS analysis; type: ADME, Microsome; conditions: read-out: CLH
[7] = Elimination half life in Sprague-Dawley rat plasma at 1 mM by HR-LC-MS analysis; type: ADME, cell-free; conditions: read-out: beta t1/2
[8] = target: Cytochrome P450 3A4 (Homo sapiens, UniProt P08684); experiment: Inhibition of CYP3A4 in human liver microsomes assessed as midazolam-1'-hydroxylation by LC-MS/MS analysis; type: ADME, Microsome
[9] = Half life in simulated gastric fluid at 2 uM by LC-MS analysis; type: physicochemical
In short: (§1)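 Compounds were incubated in simulated gastric fluid for 1 h or simulated intestinal fluid for 4 h. Unchanged parent was quantified by LC-MS.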

[10] = Half life in simulated intestinal fluid at 2 uM by LC-MS analysis; type: physicochemical; in short: as §1
[11] = target: Cytochrome P450 2D6 (Homo sapiens, UniProt P10635); experiment: Inhibition of CYP2D6 in human liver microsomes assessed as dextromethorphan O-demethylation by LC-MS/MS analysis; type: ADME, Microsome
[12] = target: Cytochrome P450 2C9 (Homo sapiens, UniProt P11712); experiment: Inhibition of CYP2C9 in human liver microsomes assessed as diclofenac 4'-hydroxylation by LC-MS/MS analysis; type: ADME, Microsome
[13] = Solubility of the compound in aqueous buffer at pH 7; type: physicochemical
In short: (§2)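 Compound was stirred in water, 60 mM citrate buffer pH 4 or 70 mM phosphate buffer pH 7 at 300 rpm, 25 °C, for 24 h. The mixture was filtered, and the filtrate concentration was measured by HPLC-UV at 250 nm against a calibration curve.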

[14] = Solubility of the compound in aqueous buffer at pH 4; type: physicochemical; in short: as §2
[15] = n-octanol-KH2PO4-Na2HPO4 buffer partition coefficient, log D of the compound at pH 7.4 by shake flask method; type: physicochemical
[16] = target: T3, Prostaglandin D2 receptor (Homo sapiens, UniProt Q13258); experiment: Displacement of [3H]PGD2 from recombinant human prostanoid DP1 receptor expressed in CHO cells after 90 mins by scintillation counting analysis; type: cell-based
T3 sequence (Q13258 whole entry): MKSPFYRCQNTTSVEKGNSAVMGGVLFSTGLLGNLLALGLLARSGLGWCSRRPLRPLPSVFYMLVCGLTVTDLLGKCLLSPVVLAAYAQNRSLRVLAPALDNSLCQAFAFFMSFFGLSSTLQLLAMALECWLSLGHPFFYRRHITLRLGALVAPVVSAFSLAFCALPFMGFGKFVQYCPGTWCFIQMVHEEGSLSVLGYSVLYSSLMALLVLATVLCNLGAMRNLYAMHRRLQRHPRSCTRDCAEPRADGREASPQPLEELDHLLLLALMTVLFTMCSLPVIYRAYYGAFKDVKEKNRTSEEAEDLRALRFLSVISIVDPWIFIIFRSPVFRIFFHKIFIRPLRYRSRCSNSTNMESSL
In short: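 Competitive binding with CHO cells stably expressing high levels of recombinant hDP1, using [3H]PGD2 as ligand; IC50 reported.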

[17] = target: T2, Prostaglandin D2 receptor 2; experiment: Antagonist activity at CRTH2 receptor in human eosinophils assessed as inhibition of PGD2-induced cell shape change incubated for 1 hr prior to PGD2 induction measured after 5 mins by FACS flow cytometric analysis in presence of human plasma; conditions: in the assay text read “incubated for 10 mins” for “incubated for 1 hr”
In short: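 Polymorphonuclear cells isolated from healthy-donor blood on a Polymorphprep gradient (500g, 30 min), erythrocytes lysed hypotonically. Cells stained 1 h with CD49d-APC, mixed with human plasma, preincubated with antagonist, then stimulated with 15 nM PGD2 for 5 min at 37 °C. Fixed in cold 1% paraformaldehyde. Eosinophils gated by CD49d/SSC; activation read as % cells with raised forward scatter.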

[18] = target: T2, Prostaglandin D2 receptor 2; experiment: Antagonist activity at CRTH2 receptor in human eosinophils assessed as inhibition of PGD2-induced cell shape change incubated for 10 mins prior to PGD2 induction measured after 5 mins by FACS flow cytometric analysis in presence of human plasma

Cytochrome P450 2D6, sequence (P10635 whole entry): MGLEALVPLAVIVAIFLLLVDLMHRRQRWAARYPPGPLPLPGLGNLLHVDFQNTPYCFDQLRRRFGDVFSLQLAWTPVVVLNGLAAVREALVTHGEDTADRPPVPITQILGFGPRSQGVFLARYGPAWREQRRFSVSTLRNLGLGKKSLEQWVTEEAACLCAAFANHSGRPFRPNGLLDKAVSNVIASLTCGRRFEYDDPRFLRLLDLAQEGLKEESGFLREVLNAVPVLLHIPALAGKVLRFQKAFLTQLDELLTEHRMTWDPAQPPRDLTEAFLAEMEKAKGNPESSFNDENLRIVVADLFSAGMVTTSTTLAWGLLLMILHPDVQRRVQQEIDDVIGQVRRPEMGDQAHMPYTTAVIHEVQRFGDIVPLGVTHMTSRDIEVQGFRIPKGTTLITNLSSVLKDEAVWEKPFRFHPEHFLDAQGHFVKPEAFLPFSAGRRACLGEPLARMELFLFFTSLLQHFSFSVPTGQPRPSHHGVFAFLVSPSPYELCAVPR
Cytochrome P450 2C9, sequence (P11712 whole entry): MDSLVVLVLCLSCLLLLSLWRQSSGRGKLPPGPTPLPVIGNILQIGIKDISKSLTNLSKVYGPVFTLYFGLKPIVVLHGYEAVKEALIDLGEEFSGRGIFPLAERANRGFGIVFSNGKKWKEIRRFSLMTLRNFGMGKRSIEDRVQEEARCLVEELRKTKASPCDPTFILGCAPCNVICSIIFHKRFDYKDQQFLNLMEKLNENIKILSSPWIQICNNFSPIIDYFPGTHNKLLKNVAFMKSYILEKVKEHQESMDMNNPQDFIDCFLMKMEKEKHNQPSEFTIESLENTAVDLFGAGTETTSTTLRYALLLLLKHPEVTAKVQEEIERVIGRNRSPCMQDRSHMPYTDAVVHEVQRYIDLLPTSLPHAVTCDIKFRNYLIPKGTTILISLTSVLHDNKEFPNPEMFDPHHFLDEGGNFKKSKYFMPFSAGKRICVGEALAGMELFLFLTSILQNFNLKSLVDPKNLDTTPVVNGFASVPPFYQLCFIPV
Cytochrome P450 3A4, sequence (P08684 whole entry): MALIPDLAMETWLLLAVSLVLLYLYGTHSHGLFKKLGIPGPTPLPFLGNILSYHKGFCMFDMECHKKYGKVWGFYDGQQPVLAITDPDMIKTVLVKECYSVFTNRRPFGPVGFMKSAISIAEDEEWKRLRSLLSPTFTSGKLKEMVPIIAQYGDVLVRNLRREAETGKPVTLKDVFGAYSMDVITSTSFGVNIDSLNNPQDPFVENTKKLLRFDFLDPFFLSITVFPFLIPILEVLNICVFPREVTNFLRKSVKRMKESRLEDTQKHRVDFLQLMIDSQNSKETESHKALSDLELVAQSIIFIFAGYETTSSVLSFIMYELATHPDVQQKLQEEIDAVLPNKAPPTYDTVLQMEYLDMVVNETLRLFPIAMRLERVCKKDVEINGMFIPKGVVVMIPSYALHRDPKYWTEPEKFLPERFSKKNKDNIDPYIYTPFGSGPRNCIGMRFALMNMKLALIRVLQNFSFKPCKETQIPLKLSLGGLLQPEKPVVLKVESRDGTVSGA

- hepatocyte CLint at 1 µM [3]: 1.4 µL/min/1e6 cells
- microsomal CLint at 1 µM [4]: 24 µL/min/mg
- half-life [5]: > 4 h
- microsomal CLint at 1 µM [6]: 5 µL/min/mg
- half-life [7]: > 4 h
- pIC50 [8]: < 4.30
- half-life at 2 µM [9]: > 1 h
- half-life at 2 µM [10]: > 4 h
- pIC50 [11]: < 4.30
- pIC50 [12]: < 4.30
- solubility [13]: 815 µg/mL (≈ 2210 µM)
- solubility [14]: 180 µg/mL (≈ 488 µM)
- logD [15]: -0.5
- inhibition [1]: Active
- pIC50 [16]: < 5.00
- pIC50 [17]: 7.30
- pIC50 [2]: 8.00
Compound: O=C(O)Cn1c2c(c3ccccc31)CN(C(=O)c1cccc(Cl)c1)CC2

- inhibition [1]: Active
- pIC50 [16]: 5.57
- pIC50 [17]: 6.47
- pIC50 [2]: 8.30
Compound: Cc1ccc2c(c1)c1c(n2CC(=O)O)CCN(C(=O)c2cccc3ccccc23)C1

- inhibition [1]: Active
- pIC50 [2]: 7.21
Compound: COc1ccc2c(c1)c1c(n2CC(=O)O)CCN(C(=O)c2ccccc2)C1

- inhibition [1]: Active
- pIC50 [16]: 6.16
- pIC50 [2]: 8.40
- pIC50 [18]: 7.00
Compound: O=C(O)Cn1c2c(c3cc(Cl)ccc31)CN(C(=O)c1cccc3ccccc13)CC2

- inhibition [1]: Active
- pIC50 [2]: 7.38
Compound: CC(C)c1ccc2c(c1)c1c(n2CC(=O)O)CCN(C(=O)c2ccccc2)C1

- inhibition [1]: Active
- pIC50 [16]: < 5.00
- pIC50 [2]: 8.05
- pIC50 [18]: 6.89
Compound: O=C(O)Cn1c2c(c3cc(C(F)(F)F)ccc31)CN(C(=O)c1ccccc1)CC2

Second part, the molecule before the results:

Compound: O=C(O)Cn1c2c(c3ccccc31)CN(C(=O)C1CCCCC1)CC2
- inhibition [1]: Active
- pIC50 [2]: 7.15

Compound: O=C(O)Cn1c2c(c3cc(F)ccc31)CN(C(=O)CCc1cccc3ccccc13)CC2
- inhibition [1]: Active
- pIC50 [16]: < 5.00
- pIC50 [2]: 8.00
- pIC50 [18]: 6.68

Compound: CCc1ccc(-c2ccc(C(=O)N3CCc4c(c5cccc(Cl)c5n4CC(=O)O)C3)cc2)cc1
- inhibition [1]: Active
- pIC50 [16]: 6.92
- pIC50 [2]: 7.64

Compound: CCc1ccc(-c2ccc(C(=O)N3CCc4c(c5ccccc5n4CC(=O)O)C3)cc2)cc1
- hepatocyte CLint at 1 µM [3]: 5.3 µL/min/1e6 cells
- microsomal CLint at 1 µM [4]: 31 µL/min/mg
- half-life [5]: > 4 h
- microsomal CLint at 1 µM [6]: 85 µL/min/mg
- half-life [7]: > 4 h
- pIC50 [8]: < 4.30
- half-life at 2 µM [9]: > 1 h
- half-life at 2 µM [10]: > 4 h
- pIC50 [11]: < 4.30
- pIC50 [12]: 4.85
- solubility [13]: 30 µg/mL (≈ 68.4 µM)
- solubility [14]: 1 µg/mL (≈ 2.28 µM)
- logD [15]: 1.8
- inhibition [1]: Active
- pIC50 [16]: 6.11
- pIC50 [17]: 6.62
- pIC50 [2]: 8.40

Compound: O=C(O)Cn1c2c(c3cc(F)ccc31)CN(C(=O)Cc1cccc3ccccc13)CC2
- microsomal CLint at 1 µM [4]: 63 µL/min/mg
- half-life [5]: > 4 h
- microsomal CLint at 1 µM [6]: 6 µL/min/mg
- half-life [7]: > 4 h
- pIC50 [8]: < 4.30
- half-life at 2 µM [9]: > 1 h
- half-life at 2 µM [10]: > 4 h
- pIC50 [11]: < 4.30
- pIC50 [12]: 4.80
- solubility [13]: 560 µg/mL (≈ 1340 µM)
- solubility [14]: 21 µg/mL (≈ 50.4 µM)
- logD [15]: 0.2
- inhibition [1]: Active
- pIC50 [16]: < 5.00
- pIC50 [17]: 6.56
- pIC50 [2]: 8.40

Compound: O=C(O)Cn1c2c(c3cc(C(F)(F)F)ccc31)CN(C(=O)c1cccc3ccccc13)CC2
- inhibition [1]: Active
- pIC50 [16]: 5.66
- pIC50 [2]: 7.96
- pIC50 [18]: 6.74

Compound: O=C(O)Cn1c2c(c3cc(F)cc(Cl)c31)CN(C(=O)c1cccc(Cl)c1)CC2
- inhibition [1]: Active
- pIC50 [16]: 5.39
- pIC50 [2]: 6.72

Compound: O=C(O)Cn1c2c(c3cc(F)ccc31)CN(C(=O)Cc1c[nH]c3ccccc13)CC2
- microsomal CLint at 1 µM [4]: 23 µL/min/mg
- half-life [5]: > 4 h
- microsomal CLint at 1 µM [6]: < 4 µL/min/mg
- half-life [7]: > 4 h
- pIC50 [8]: < 4.30
- half-life at 2 µM [9]: > 1 h
- half-life at 2 µM [10]: > 4 h
- pIC50 [11]: < 4.30
- pIC50 [12]: < 4.30
- solubility [13]: 800 µg/mL (≈ 1970 µM)
- solubility [14]: 115 µg/mL (≈ 284 µM)
- logD [15]: -0.3
- inhibition [1]: Active
- pIC50 [16]: < 5.00
- pIC50 [17]: 7.30
- pIC50 [2]: 8.30

Compound: O=C(O)Cn1c2c(c3cc(F)ccc31)CN(C(=O)c1cccc3ccccc13)CC2 [SETIPIPRANT]
- hepatocyte CLint at 1 µM [3]: 3.1 µL/min/1e6 cells
- microsomal CLint at 1 µM [4]: 5 µL/min/mg
- half-life [5]: > 4 h
- microsomal CLint at 1 µM [6]: 5 µL/min/mg
- half-life [7]: > 4 h
- pIC50 [8]: < 4.30
- half-life at 2 µM [9]: > 1 h
- half-life at 2 µM [10]: > 4 h
- pIC50 [11]: < 4.30
- pIC50 [12]: < 4.30
- solubility [13]: 880 µg/mL (≈ 2190 µM)
- solubility [14]: 90 µg/mL (≈ 224 µM)
- logD [15]: 0.1
- pIC50 [16]: 5.89
- pIC50 [17]: 6.63
- pIC50 [2]: 8.22

Compound: O=C(O)Cn1c2c(c3cc(F)cc(Cl)c31)CN(C(=O)c1cccc3ccccc13)CC2
- inhibition [1]: Active
- pIC50 [16]: 6.51
- pIC50 [2]: 7.15
